Measured values: ChEMBL document CHEMBL3864121, “Development of ebsulfur analogues as potent antibacterials against methicillin-resistant Staphylococcus aureus” (Bioorg Med Chem, 2016)
Values after ≈ are worked out from the molar mass of the structure shown.

What was measured:
Type in all cases: functional
Staphylococcus aureus [1] = experiment: Antibacterial activity against methicillin-resistant Staphylococcus aureus C14 measured after overnight incubation by broth double-dilution method
How it was run: (§1)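 MIC by broth double-dilution in liquid Mueller-Hinton medium. Values are reported in µg/mL.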

Staphylococcus aureus [2] = experiment: Antibacterial activity against methicillin-resistant Staphylococcus aureus S22 measured after overnight incubation by broth double-dilution method; how it was run: as §1
Staphylococcus aureus [3] = experiment: Antibacterial activity against methicillin-resistant Staphylococcus aureus G14 measured after overnight incubation by broth double-dilution method; how it was run: as §1
Staphylococcus aureus [4] = experiment: Antibacterial activity against methicillin-resistant Staphylococcus aureus C7 measured after overnight incubation by broth double-dilution method; how it was run: as §1
Staphylococcus aureus [5] = experiment: Antibacterial activity against methicillin-resistant Staphylococcus aureus S17 measured after overnight incubation by broth double-dilution method; how it was run: as §1
Staphylococcus aureus [6] = experiment: Antibacterial activity against methicillin-resistant Staphylococcus aureus G1 measured after overnight incubation by broth double-dilution method; how it was run: as §1
Staphylococcus aureus [7] = experiment: Antibacterial activity against methicillin-sensitive Staphylococcus aureus ATCC 25923 measured after overnight incubation by broth double-dilution method; how it was run: as §1
Staphylococcus aureus [8] = experiment: Antibacterial activity against methicillin-resistant Staphylococcus aureus G6 measured after overnight incubation by broth double-dilution method; how it was run: as §1
Staphylococcus aureus [9] = experiment: Antibacterial activity against methicillin-resistant Staphylococcus aureus S14 measured after overnight incubation by broth double-dilution method; how it was run: as §1
Staphylococcus aureus [10] = experiment: Antibacterial activity against methicillin-resistant Staphylococcus aureus ATCC 33591 measured after overnight incubation by broth double-dilution method; how it was run: as §1
Staphylococcus aureus [11] = experiment: Antibacterial activity against methicillin-resistant Staphylococcus aureus G12 measured after overnight incubation by broth double-dilution method; how it was run: as §1
Staphylococcus aureus [12] = experiment: Antibacterial activity against methicillin-sensitive Staphylococcus aureus ATCC 29213 measured after overnight incubation by broth double-dilution method; how it was run: as §1
Staphylococcus aureus [13] = experiment: Antibacterial activity against methicillin-resistant Staphylococcus aureus BRS3 measured after overnight incubation by broth double-dilution method; how it was run: as §1
Staphylococcus aureus [14] = experiment: Antibacterial activity against methicillin-resistant Staphylococcus aureus 2 measured after overnight incubation by broth double-dilution method; how it was run: as §1
Enterococcus = experiment: Antibacterial activity against Vancomycin-resistant Enterococcus measured after overnight incubation by broth double-dilution method; how it was run: as §1
Staphylococcus aureus [15] = experiment: Antibacterial activity against methicillin-resistant Staphylococcus aureus S24 measured after overnight incubation by broth double-dilution method; how it was run: as §1
Staphylococcus aureus [16] = experiment: Antibacterial activity against methicillin-resistant Staphylococcus aureus C16 measured after overnight incubation by broth double-dilution method; how it was run: as §1
[17] = test system: Mycolicibacterium smegmatis; experiment: Antibacterial activity against Mycobacterium smegmatis MC2-155 measured after overnight incubation by broth double-dilution method; conditions: str. MC2 155; how it was run: as §1
Staphylococcus aureus [18] = experiment: Antibacterial activity against methicillin-resistant Staphylococcus aureus C2 measured after overnight incubation by broth double-dilution method; how it was run: as §1
Staphylococcus aureus [19] = experiment: Antibacterial activity against methicillin-resistant Staphylococcus aureus C19 measured after overnight incubation by broth double-dilution method; how it was run: as §1
Staphylococcus aureus [20] = experiment: Antibacterial activity against methicillin-resistant Staphylococcus aureus USA600 measured after overnight incubation by broth double-dilution method; how it was run: as §1
Enterococcus faecium = experiment: Antibacterial activity against Enterococcus faecium BM4105-RF measured after overnight incubation by broth double-dilution method; how it was run: as §1
Staphylococcus aureus [21] = experiment: Antibacterial activity against methicillin-resistant Staphylococcus aureus USA300 measured after overnight incubation by broth double-dilution method; how it was run: as §1
Staphylococcus aureus [22] = experiment: Antibacterial activity against methicillin-sensitive Staphylococcus aureus ATCC 6538 measured after overnight incubation by broth double-dilution method; how it was run: as §1
Enterococcus faecalis [23] = experiment: Antibacterial activity against Enterococcus faecalis ATCC 49533 measured after overnight incubation by broth double-dilution method
How it was run: (§2)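 MIC by broth double-dilution in Mueller-Hinton medium. Re-testing at the time-kill inoculum used 1×10^6 CFU/mL.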

Enterococcus faecalis [24] = experiment: Antibacterial activity against Enterococcus faecalis ATCC 29212 measured after overnight incubation by broth double-dilution method; how it was run: as §2
Staphylococcus aureus [25] = experiment: Antibacterial activity against methicillin-resistant Staphylococcus aureus USA100 measured after overnight incubation by broth double-dilution method; how it was run: as §1
Staphylococcus aureus [26] = experiment: Antibacterial activity against methicillin-resistant Staphylococcus aureus C1 measured after overnight incubation by broth double-dilution method; how it was run: as §1
[27] = test system: Staphylococcus epidermidis; experiment: Antibacterial activity against Staphylococcus epidermidis ATCC 35984 measured after overnight incubation by broth double-dilution method; conditions: RP62A; how it was run: as §2
Staphylococcus aureus [28] = experiment: Antibacterial activity against methicillin-resistant Staphylococcus aureus NRS51 measured after overnight incubation by broth double-dilution method; how it was run: as §1
Staphylococcus aureus [29] = experiment: Antibacterial activity against methicillin-resistant Staphylococcus aureus USA200 measured after overnight incubation by broth double-dilution method; how it was run: as §1
Staphylococcus aureus [30] = experiment: Antibacterial activity against methicillin-resistant Staphylococcus aureus 1 measured after overnight incubation by broth double-dilution method; how it was run: as §1
Listeria monocytogenes = experiment: Antibacterial activity against Listeria monocytogenes ATCC 19115 measured after overnight incubation by broth double-dilution method; how it was run: as §2
Staphylococcus aureus [31] = experiment: Antibacterial activity against methicillin-resistant Staphylococcus aureus NRS4 measured after overnight incubation by broth double-dilution method; how it was run: as §1
Staphylococcus aureus [32] = experiment: Antibacterial activity against methicillin-resistant Staphylococcus aureus NRS77 measured after overnight incubation by broth double-dilution method; how it was run: as §1

Row | SMILES | MIC (Staphylococcus aureus [1]) | MIC (Staphylococcus aureus [2]) | MIC (Staphylococcus aureus [3]) | MIC (Staphylococcus aureus [4]) | MIC (Staphylococcus aureus [5]) | MIC (Staphylococcus aureus [6]) | MIC (Staphylococcus aureus [7]) | MIC (Staphylococcus aureus [8]) | MIC (Staphylococcus aureus [9]) | MIC (Staphylococcus aureus [10]) | MIC (Staphylococcus aureus [11]) | MIC (Staphylococcus aureus [12]) | MIC (Staphylococcus aureus [13]) | MIC (Staphylococcus aureus [14]) | MIC (Enterococcus) | MIC (Staphylococcus aureus [15]) | MIC (Staphylococcus aureus [16]) | MIC [17] | MIC (Staphylococcus aureus [18]) | MIC (Staphylococcus aureus [19]) | also measured
1 | O=c1c2ccccc2sn1C1CCCCCCC1 | 2 µg/mL (≈ 7.65 µM) | 7.8 µg/mL (≈ 29.8 µM) | 3.9 µg/mL (≈ 14.9 µM) | 3.9 µg/mL (≈ 14.9 µM) | 2 µg/mL (≈ 7.65 µM) | 1 µg/mL (≈ 3.83 µM) | > 125 µg/mL | 2 µg/mL (≈ 7.65 µM) | 1 µg/mL (≈ 3.83 µM) | > 125 µg/mL | 2 µg/mL (≈ 7.65 µM) | 2 µg/mL (≈ 7.65 µM) | 3.9 µg/mL (≈ 14.9 µM) | 3.9 µg/mL (≈ 14.9 µM) | 1 µg/mL (≈ 3.83 µM) | 3.9 µg/mL (≈ 14.9 µM) | 3.9 µg/mL (≈ 14.9 µM) | 3.9 µg/mL (≈ 14.9 µM) | 3.9 µg/mL (≈ 14.9 µM) | 2 µg/mL (≈ 7.65 µM) | MIC (Staphylococcus aureus [20]): 7.8 µg/mL (≈ 29.8 µM); MIC (Enterococcus faecium): 15.6 µg/mL (≈ 59.7 µM); MIC (Staphylococcus aureus [21]): 7.8 µg/mL (≈ 29.8 µM); MIC (Staphylococcus aureus [22]): 2 µg/mL (≈ 7.65 µM); MIC (Enterococcus faecalis [23]): 15.6 µg/mL (≈ 59.7 µM); MIC (Enterococcus faecalis [24]): 15.6 µg/mL (≈ 59.7 µM); MIC (Staphylococcus aureus [25]): 7.8 µg/mL (≈ 29.8 µM); MIC (Staphylococcus aureus [26]): 3.9 µg/mL (≈ 14.9 µM); MIC [27]: 3.9 µg/mL (≈ 14.9 µM); MIC (Staphylococcus aureus [28]): 2 µg/mL (≈ 7.65 µM); MIC (Staphylococcus aureus [29]): 7.8 µg/mL (≈ 29.8 µM); MIC (Staphylococcus aureus [30]): 3.9 µg/mL (≈ 14.9 µM); MIC (Listeria monocytogenes): > 125 µg/mL; MIC (Staphylococcus aureus [31]): 0.5 µg/mL (≈ 1.91 µM); MIC (Staphylococcus aureus [32]): 2 µg/mL (≈ 7.65 µM)
2 | O=c1c2ccccc2[s+]([O-])n1C1CCCCCCC1 (stereo not given) | > 125 µg/mL | > 125 µg/mL | > 125 µg/mL | > 125 µg/mL | > 125 µg/mL | > 125 µg/mL | > 125 µg/mL | > 125 µg/mL | > 125 µg/mL | > 125 µg/mL | > 125 µg/mL | > 125 µg/mL | > 125 µg/mL | > 125 µg/mL | > 125 µg/mL | 125 µg/mL (≈ 451 µM) | > 125 µg/mL | > 125 µg/mL | > 125 µg/mL | > 125 µg/mL | MIC (Staphylococcus aureus [20]): > 125 µg/mL; MIC (Enterococcus faecium): > 125 µg/mL; MIC (Staphylococcus aureus [21]): > 125 µg/mL; MIC (Staphylococcus aureus [22]): > 125 µg/mL; MIC (Enterococcus faecalis [23]): > 125 µg/mL; MIC (Enterococcus faecalis [24]): > 125 µg/mL; MIC (Staphylococcus aureus [25]): > 125 µg/mL; MIC (Staphylococcus aureus [26]): > 125 µg/mL; MIC [27]: > 125 µg/mL; MIC (Staphylococcus aureus [28]): > 125 µg/mL; MIC (Staphylococcus aureus [29]): > 125 µg/mL; MIC (Staphylococcus aureus [30]): > 125 µg/mL; MIC (Listeria monocytogenes): > 125 µg/mL; MIC (Staphylococcus aureus [31]): > 125 µg/mL; MIC (Staphylococcus aureus [32]): > 125 µg/mL
3 | CC(C)Cn1sc2ccccc2c1=O | 7.8 µg/mL (≈ 37.6 µM) | 7.8 µg/mL (≈ 37.6 µM) | 7.8 µg/mL (≈ 37.6 µM) | 7.8 µg/mL (≈ 37.6 µM) | 7.8 µg/mL (≈ 37.6 µM) | 3.9 µg/mL (≈ 18.8 µM) | 125 µg/mL (≈ 603 µM) | 7.8 µg/mL (≈ 37.6 µM) | 2 µg/mL (≈ 9.65 µM) | > 125 µg/mL | 7.8 µg/mL (≈ 37.6 µM) | 15.6 µg/mL (≈ 75.3 µM) | 7.8 µg/mL (≈ 37.6 µM) | 15.6 µg/mL (≈ 75.3 µM) | 3.9 µg/mL (≈ 18.8 µM) | 7.8 µg/mL (≈ 37.6 µM) | 7.8 µg/mL (≈ 37.6 µM) | 3.9 µg/mL (≈ 18.8 µM) | 7.8 µg/mL (≈ 37.6 µM) | 7.8 µg/mL (≈ 37.6 µM) | MIC (Staphylococcus aureus [20]): 7.8 µg/mL (≈ 37.6 µM); MIC (Enterococcus faecium): 7.8 µg/mL (≈ 37.6 µM); MIC (Staphylococcus aureus [21]): 7.8 µg/mL (≈ 37.6 µM); MIC (Staphylococcus aureus [22]): 7.8 µg/mL (≈ 37.6 µM); MIC (Enterococcus faecalis [23]): 15.6 µg/mL (≈ 75.3 µM); MIC (Enterococcus faecalis [24]): 7.8 µg/mL (≈ 37.6 µM); MIC (Staphylococcus aureus [25]): 7.8 µg/mL (≈ 37.6 µM); MIC (Staphylococcus aureus [26]): 7.8 µg/mL (≈ 37.6 µM); MIC [27]: 7.8 µg/mL (≈ 37.6 µM); MIC (Staphylococcus aureus [28]): 7.8 µg/mL (≈ 37.6 µM); MIC (Staphylococcus aureus [29]): 7.8 µg/mL (≈ 37.6 µM); MIC (Staphylococcus aureus [30]): 7.8 µg/mL (≈ 37.6 µM); MIC (Listeria monocytogenes): > 125 µg/mL; MIC (Staphylococcus aureus [31]): 7.8 µg/mL (≈ 37.6 µM); MIC (Staphylococcus aureus [32]): 7.8 µg/mL (≈ 37.6 µM)
